From publication PMC3947851 (Bioorganic & medicinal chemistry, 2012)
Converted amounts (≈) assume the structure as drawn. Structures can show the parent of a compound that is named as a salt. Each block holds one molecule with its values, some of them ahead of it.

Experiments:
SaFtsZ [1] = target: T1, SaFtsZ (Staphylococcus aureus, UniProt P0A031); test: FtsZ polymerization assay; assay type: biochemical; conditions: for Impact on SaFtsZ polymerization (A340) / Stability of compound-induced SaFtsZ polymers to added GDP: compound 40 μg/mL, 1 mM GTP; for Impact on SaFtsZ polymerization (A340): 10 μM SaFtsZ, 25 °C; for Stability of compound-induced SaFtsZ polymers to added GDP: 1 mM GDP added
T1 sequence (P0A031 1-390): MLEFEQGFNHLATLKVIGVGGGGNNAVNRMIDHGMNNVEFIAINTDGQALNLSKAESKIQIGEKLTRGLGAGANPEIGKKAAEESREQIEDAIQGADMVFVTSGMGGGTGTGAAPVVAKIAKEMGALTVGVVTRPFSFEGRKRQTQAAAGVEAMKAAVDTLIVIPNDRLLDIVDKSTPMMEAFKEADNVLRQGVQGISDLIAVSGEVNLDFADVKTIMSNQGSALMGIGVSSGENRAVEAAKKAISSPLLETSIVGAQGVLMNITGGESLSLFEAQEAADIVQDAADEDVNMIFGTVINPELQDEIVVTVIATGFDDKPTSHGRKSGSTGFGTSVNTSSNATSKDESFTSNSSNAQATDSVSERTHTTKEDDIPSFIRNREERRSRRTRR

[2] = target: microtubule-associated protein (MAP)-rich porcine β-tubulin (Sus scrofa, UniProt P02554); test: Tubulin polymerization assay; assay type: biochemical; conditions: tubulin 2 mg/mL
Procedure, shortened: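 MAP-rich porcine tubulin (70% tubulin, 30% MAPs) at 2 mg/mL with 1 mM GTP in 80 mM PIPES NaOH (pH 7.0), 2 mM MgCl2, 1 mM EGTA. Test compound 40 μg/mL, paclitaxel 25 μg/mL or nocodazole 10 μg/mL as comparators, or DMSO vehicle. Turbidity (A340) read continuously at 37 °C over 60 min.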

[3] = MTT cytotoxicity assay, HEK293; assay type: cell-based, human; conditions: human, HEK293 cells
Procedure, shortened: (§1)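 MTT tetrazolium assay in 96-well plates. Cells were grown […] at 37 °C in 5% CO2 and passaged in DMEM. Each well was seeded with 1500 cells, and triplicate wells were exposed continuously to varying concentrations of test compound for four days. MTT was read at the end of day 4, and IC50 was determined.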

[4] = MTT cytotoxicity assay, MDCK; assay type: cell-based, canine; conditions: dog, MDCK cells
Procedure, shortened: as §1

HEK293 cells = test: MTT cytotoxicity assay, HEK293; assay type: cell-based, human; conditions: 10 μM, MTT
Procedure, shortened: as §1

SaFtsZ [5] = target: T1, SaFtsZ; test: FtsZ GTPase assay; assay type: biochemical; conditions: for Concentration dependence of the impact on SaFtsZ GTPase activity: 10 μM SaFtsZ, Fig. 4
S. aureus 8325-4 (MSSA) = test: MIC assay, CLSI broth microdilution, MSSA; assay type: cell-based; conditions: Staphylococcus aureus, 24 h, read-out: MIC S. aureus 8325-4 (MSSA), lowest concentration at which growth is ≥90% inhibited, CAMH broth, 37 °C

microtubule-associated protein (MAP)-rich porcine β-tubulin, sequence (P02554 whole entry): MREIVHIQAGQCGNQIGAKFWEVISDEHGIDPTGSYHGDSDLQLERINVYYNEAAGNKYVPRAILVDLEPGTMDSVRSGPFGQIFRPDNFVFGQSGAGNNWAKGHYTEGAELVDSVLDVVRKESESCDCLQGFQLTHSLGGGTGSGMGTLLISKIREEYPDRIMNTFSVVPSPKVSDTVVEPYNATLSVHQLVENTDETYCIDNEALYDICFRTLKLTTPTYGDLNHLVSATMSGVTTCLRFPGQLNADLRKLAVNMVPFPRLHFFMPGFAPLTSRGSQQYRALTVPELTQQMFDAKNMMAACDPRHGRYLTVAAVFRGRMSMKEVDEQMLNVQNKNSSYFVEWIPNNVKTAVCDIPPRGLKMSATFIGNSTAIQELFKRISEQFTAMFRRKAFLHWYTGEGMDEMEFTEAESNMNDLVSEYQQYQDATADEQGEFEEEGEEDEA
microtubule-associated protein (MAP)-rich porcine β-tubulin, sequence (P02550 whole entry partner): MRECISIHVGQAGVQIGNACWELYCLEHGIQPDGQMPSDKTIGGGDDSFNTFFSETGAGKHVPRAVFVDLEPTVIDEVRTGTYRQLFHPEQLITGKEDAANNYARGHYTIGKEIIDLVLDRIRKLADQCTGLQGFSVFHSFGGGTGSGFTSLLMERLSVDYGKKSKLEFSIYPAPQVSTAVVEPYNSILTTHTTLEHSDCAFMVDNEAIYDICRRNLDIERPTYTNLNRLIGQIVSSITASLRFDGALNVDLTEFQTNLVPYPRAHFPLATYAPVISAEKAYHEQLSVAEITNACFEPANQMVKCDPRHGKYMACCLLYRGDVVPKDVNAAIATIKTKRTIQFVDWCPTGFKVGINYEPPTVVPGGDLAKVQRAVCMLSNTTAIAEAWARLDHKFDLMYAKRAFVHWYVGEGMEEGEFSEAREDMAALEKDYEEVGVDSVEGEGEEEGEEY

SMILES: COc1ccc2cc3[n+](cc2c1OC)CCc1cc2c(cc1-3)OCO2 [Berberine, berberine, reference compound]
Impact on SaFtsZ polymerization (A340) (SaFtsZ [1]): did not significantly impact SaFtsZ polymerization

SMILES: COc1cc2cc(-c3cccc(C(C)(C)C)c3)nc(C)c2cc1OC [Compound 4a, 3-(3-(t-Butyl)phenyl)-6,7-dimethoxy-1-methylisoquino line]
Impact on SaFtsZ polymerization (A340) (SaFtsZ [1]): did not significantly impact SaFtsZ polymerization

Impact on SaFtsZ polymerization (A340) (SaFtsZ [1]): stimulate SaFtsZ polymerization
SMILES: COc1cc2cc(-c3cccc(-c4ccc(-c5ccccc5)cc4)c3)[n+](C)c(C)c2cc1OC.[I-] [Compound 5b, 3-([1,1′:4′,1″-Terphenyl]-3-yl)-6,7-dimethoxy-1,2-dimethy lisoquinolin-2-ium iodide]

SMILES: COc1cc2cc(-c3cccc(-c4ccc(C(C)(C)C)cc4)c3)nc(C)c2cc1OC [Compound 7a, 3-(4′-(t-Butyl)-[1,1′-biphenyl]-3-yl)-6,7-dimethoxy-1-methylisoquinoline]
Impact on SaFtsZ polymerization (A340) (SaFtsZ [1]): did not significantly impact SaFtsZ polymerization

Impact on SaFtsZ polymerization (A340) (SaFtsZ [1]): stimulate SaFtsZ polymerization
SMILES: COc1cc2cc(-c3cccc(-c4ccc(C(C)(C)C)cc4)c3)[n+](C)c(C)c2cc1OC.[I-] [Compound 7b, 3-(4′-(t-Butyl)-[1,1′-biphenyl]-3-yl)-6,7-dimethoxy-1,2-dimethylisoquinolin-2-ium iodide]
Impact on polymerization of porcine β-tubulin (A340) ([2]; compound 40 μg/mL, 37 °C): neither 7b nor 19a exert a significant impact | Stability of compound-induced SaFtsZ polymers to added GDP (SaFtsZ [1]): stable to the depolymerizing effects of GDP

SMILES: COc1cc2cc(-c3cccc(-c4ccccc4)c3)nc(N=C(N)N)c2cc1OC [Compound 10a, 2-(3-([1,1′-biphenyl]-3-yl)-6,7-dimethoxyisoquinolin-1-yl)guanidine]
IC50 at 4 days [3]: 2200 to 3500 nM | IC50 at 4 days [4]: 2200 to 3500 nM

SMILES: COc1cc2cc(-c3cccc(-c4ccccc4)c3)nc(CN=C(N)N)c2cc1OC [Compound 13a, 2-((3-([1,1′-biphenyl]-3-yl)-6,7-dimethoxyisoquinolin-1-yl)methyl)guanidine trifluo roacetate]
Human cell toxicity at the highest concentration tested (HEK293 cells): no significant human cell toxicity

Impact on SaFtsZ polymerization (A340) (SaFtsZ [1]): stimulate SaFtsZ polymerization
SMILES: COc1cc2cc(-c3cccc(-c4ccccc4)c3)nc(CCN=C(N)N)c2cc1OC [Compound 15a, 2-(2-(3-([1,1′-Biphenyl]-3-yl)-6,7-dimethoxyisoquinolin-1-yl)ethyl)guanidine]
Human cell toxicity at the highest concentration tested (HEK293 cells): no significant human cell toxicity | Concentration dependence of the impact on SaFtsZ GTPase activity (SaFtsZ [5]): stimulate GTPase activity at lower concentrations, followed by inhibition at higher concentrations

SMILES: COc1cc2cc(-c3cccc(C(C)(C)C)c3)nc(CN)c2cc1OC [Compound 16a, (3-(3-(t-Butyl)phenyl)-6,7-dimethoxyisoquinolin-1-yl)methanamine]
Human cell toxicity at the highest concentration tested (HEK293 cells): no significant human cell toxicity

Impact on SaFtsZ polymerization (A340) (SaFtsZ [1]): stimulate SaFtsZ polymerization
SMILES: COc1cc2cc(-c3cccc(C(C)(C)C)c3)nc(CCN)c2cc1OC [Compound 17a, 2-(3-(3-(t-Butyl)phenyl)-6,7-dimethoxyisoquinolin-1-yl)ethanamine]
IC50 at 4 days [3]: 2200 to 3500 nM | IC50 at 4 days [4]: 2200 to 3500 nM | Stability of compound-induced SaFtsZ polymers to added GDP (SaFtsZ [1]): stable to the depolymerizing effects of GDP

Impact on SaFtsZ polymerization (A340) (SaFtsZ [1]): stimulate SaFtsZ polymerization
SMILES: COc1cc2cc(-c3cccc(C(C)(C)C)c3)nc(C/N=C(/C)N)c2cc1OC [Compound 18a, N′-((3-(3-(t-butyl)phenyl)-6,7-dimethoxyisoquinolin-1-yl)methyl)acetimidamide]
Concentration dependence of the impact on SaFtsZ GTPase activity (SaFtsZ [5]): stimulate GTPase activity at lower concentrations, followed by inhibition at higher concentrations

Impact on SaFtsZ polymerization (A340) (SaFtsZ [1]): stimulate SaFtsZ polymerization
SMILES: COc1cc2cc(-c3cccc(C(C)(C)C)c3)nc(CN=C(N)N)c2cc1OC [Compound 19a, 2-((3-(3-(t-Butyl)phenyl)-6,7-dimethoxyisoquinolin-1-yl)methyl)guanidine]
Impact on polymerization of porcine β-tubulin (A340) ([2]; compound 40 μg/mL, 37 °C): neither 7b nor 19a exert a significant impact

MIC (S. aureus 8325-4 (MSSA)): 2 to 4 µg/mL (≈ 4.92 to 9.84 µM) | Impact on SaFtsZ polymerization (A340) (SaFtsZ [1]): stimulate SaFtsZ polymerization
SMILES: COc1cc2cc(-c3cccc(C(C)(C)C)c3)nc(CCN=C(N)N)c2cc1OC [Compound 20a, 2-(2-(3-(3-(t-Butyl)phenyl)-6,7-dimethoxyisoquinolin-1-yl)ethyl)guanidine]
Concentration dependence of the enhancement of SaFtsZ polymerization (SaFtsZ [1]; 20, 30 and 40 μg/mL): enhances SaFtsZ polymerization increases with increasing compound concentration | Stability of compound-induced SaFtsZ polymers to added GDP (SaFtsZ [1]): stable to the depolymerizing effects of GDP

SMILES: COc1cc2cc(-c3cccc(-c4ccc(C(C)(C)C)cc4)c3)nc(CN=C(N)N)c2cc1OC [Compound 21a, 2-((3-(4′-(t-Butyl)-[1,1′-biphenyl]-3-yl)-6,7-dimethoxyisoquinolin-1-yl)methyl)guanidine trifluoroacetate]
MIC (S. aureus 8325-4 (MSSA)): 2 to 4 µg/mL

Impact on SaFtsZ polymerization (A340) (SaFtsZ [1]): stimulate SaFtsZ polymerization
SMILES: NC(=O)c1c(F)ccc(OCc2nc3cc(Cl)cnc3s2)c1F [PC190723, reference compound]

SMILES: CN[C@H](CC(C)C)C(=O)N[C@H]1C(=O)N[C@@H](CC(N)=O)C(=O)N[C@H]2C(=O)N[C@H]3C(=O)N[C@H](C(=O)N[C@H](C(=O)O)c4cc(O)cc(O)c4-c4cc3ccc4O)[C@H](O)c3ccc(c(Cl)c3)Oc3cc2cc(c3O[C@@H]2O[C@H](CO)[C@@H](O)[C@H](O)[C@H]2O[C@H]2C[C@](C)(N)[C@H](O)[C@H](C)O2)Oc2ccc(cc2Cl)[C@H]1O [Vancomycin, reference compound]
Percent GTPase activity (SaFtsZ [5]; 40 μg/mL, percentage of activity with vehicle (DMSO) alone, mean of two ± SD): no significant impact | Impact on SaFtsZ polymerization (A340) (SaFtsZ [1]): no impact on the polymerization of SaFtsZ

SMILES: COC(=O)Nc1nc2cc(C(=O)c3cccs3)ccc2[nH]1 [nocodazole, reference compound]
Impact on polymerization of porcine β-tubulin (A340) ([2]; 10 μg/mL, positive control): produce their expected impacts on tubulin polymerization dynamics

SMILES: CC(=O)O[C@H]1C(=O)[C@@]2(C)[C@H]([C@H](OC(=O)c3ccccc3)[C@]3(O)C[C@H](OC(=O)[C@H](O)[C@@H](NC(=O)c4ccccc4)c4ccccc4)C(C)=C1C3(C)C)[C@]1(OC(C)=O)CO[C@@H]1C[C@@H]2O [paclitaxel, reference compound]
Impact on polymerization of porcine β-tubulin (A340) ([2]; 25 μg/mL, positive control): produce their expected impacts on tubulin polymerization dynamics
